The values below come from ChEMBL document CHEMBL2177085 (J Med Chem, 2012).

Assay [1] concerns MKN-45. Briefly: Cytotoxic activity against human MKN45 cells assessed as cell viability at 20 uM incubated for 5 days by MTT assay. The assay is classed as functional. As to conditions: MKN-45, 120 h, read-out: Activity. An outline of the steps:
(§1)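 MTT viability: exponentially growing cells, 10 000 viable cells/well in RPMI plated overnight, then exposed to test compounds for 3 days (HT-29, Molm-14) or 5 days (Mkn-45) at 37 °C, 5% CO2. MTT added for 4 h, then SDS/HCl solubilization overnight and absorbance read at 562 nm. Viability is expressed relative to untreated cells (100%). Triplicate.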

Assay [2] relates to MKN-45. The assay can be described thus: Cytotoxic activity against human MKN45 cells assessed as cell viability at 0.5 uM incubated for 5 days by MTT assay. Type of assay: functional. The settings on record: MKN-45, 120 h, read-out: Activity. An outline of the steps:
as §1

Assay [3] concerns MKN-45. Briefly: Induction of apoptosis in human MKN45 assessed as accumulation at subG1 phase at 5 uM incubated for 7 days by flow cytometry (reference value: 10.9 +/- 3.2%). The assay is classed as functional.
In assay [4] the test system is HT-29. The assay can be described thus: Cytotoxic activity against human HT-29 cells assessed as cell viability at 26 uM incubated for 3 days by MTT assay. Type of assay: functional. As to conditions: HT-29, 72 h, read-out: Activity. An outline of the steps:
as §1

Assay [5] deals with HUVEC. Briefly: Induction of apoptosis in human HUVEC assessed as accumulation at subG1 phase at 2.6 uM incubated for 4 days by flow cytometry (reference value: 15.4 +/- 1.5%). The assay is classed as functional.
Assay [6] has as its target Vascular endothelial growth factor receptor 2 (Homo sapiens, UniProt P35968). The assay can be described thus: Inhibition of VEGFR2. In short, it runs like this:
(§2)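 IC50 determined by a commercial kinase profiling service (Millipore IC50 Profiler); duplicate testing.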

Assay [7] relates to MKN-45. Briefly: Cytotoxic activity against human MKN45 cells assessed as cell viability at 5 uM incubated for 5 days by MTT assay. The assay is classed as functional. The settings on record: MKN-45, 120 h, read-out: Activity. An outline of the steps: as §1
The target in assay [8] is T1, Receptor-type tyrosine-protein kinase FLT3 (Homo sapiens, UniProt P36888).
T1 sequence (P36888 whole entry): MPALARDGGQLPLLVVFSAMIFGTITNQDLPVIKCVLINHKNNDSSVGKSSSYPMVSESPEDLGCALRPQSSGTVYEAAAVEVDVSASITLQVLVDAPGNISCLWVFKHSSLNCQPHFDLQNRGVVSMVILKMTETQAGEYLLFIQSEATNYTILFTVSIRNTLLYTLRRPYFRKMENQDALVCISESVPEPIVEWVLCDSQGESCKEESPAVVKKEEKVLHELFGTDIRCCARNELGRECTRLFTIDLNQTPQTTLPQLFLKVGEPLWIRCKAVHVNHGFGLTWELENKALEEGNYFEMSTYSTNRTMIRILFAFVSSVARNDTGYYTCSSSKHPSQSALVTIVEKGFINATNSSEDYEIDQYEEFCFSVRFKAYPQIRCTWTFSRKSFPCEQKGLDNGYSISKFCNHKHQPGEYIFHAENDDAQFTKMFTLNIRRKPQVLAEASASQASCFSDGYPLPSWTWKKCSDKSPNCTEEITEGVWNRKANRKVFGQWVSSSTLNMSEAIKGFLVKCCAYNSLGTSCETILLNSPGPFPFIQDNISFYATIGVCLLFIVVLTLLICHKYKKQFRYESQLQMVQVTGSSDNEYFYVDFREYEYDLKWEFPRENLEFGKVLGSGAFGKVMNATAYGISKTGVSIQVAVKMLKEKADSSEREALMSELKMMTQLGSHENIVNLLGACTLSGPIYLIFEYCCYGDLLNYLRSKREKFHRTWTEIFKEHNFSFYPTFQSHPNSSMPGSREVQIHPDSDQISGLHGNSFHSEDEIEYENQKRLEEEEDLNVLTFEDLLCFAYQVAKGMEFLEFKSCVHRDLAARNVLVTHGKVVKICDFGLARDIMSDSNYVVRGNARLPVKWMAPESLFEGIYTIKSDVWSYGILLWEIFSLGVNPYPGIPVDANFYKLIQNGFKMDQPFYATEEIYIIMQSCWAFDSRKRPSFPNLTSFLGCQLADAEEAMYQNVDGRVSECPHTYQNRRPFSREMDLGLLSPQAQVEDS
The assay can be described thus: Inhibition of FLT3. In short, it runs like this:
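Run as an outsourced kinase profiling service (Millipore IC50 Profiler), with the protocol referred to the provider. Gives IC50 values and residual activity at 10 μM test compound. Compounds tested in duplicate.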

Assay [9] relates to HT-29. Briefly: Cytotoxic activity against human HT-29 cells assessed as cell viability at 52 uM incubated for 3 days by MTT assay. The assay is classed as functional. The settings on record: HT-29, 72 h, read-out: Activity. In short, it runs like this: as §1
The target of assay [10] is Glycogen synthase kinase-3 beta (Homo sapiens, UniProt P49841). Briefly: Inhibition of GSK3beta. An outline of the steps: as §2
The test system of assay [11] is MKN-45. The assay can be described thus: Cytotoxic activity against human MKN45 cells assessed as cell viability at 50 uM incubated for 5 days by MTT assay. Type of assay: functional. The settings on record: MKN-45, 120 h, read-out: Activity. In short, it runs like this:
as §1

For assay [12], the system named is HUVEC. The assay can be described thus: Induction of apoptosis in human HUVEC assessed as accumulation at subG1 phase at 0.79 uM incubated for 4 days by flow cytometry (reference value: 15.4 +/- 1.5%). The assay is classed as functional.
Assay [13] deals with MKN-45. Briefly: Induction of apoptosis in human MKN45 assessed as accumulation at subG1 phase at 10 uM incubated for 7 days by flow cytometry (reference value: 10.9 +/- 3.2%). The assay is classed as functional.
In assay [14] the test system is MKN-45. The assay can be described thus: Induction of apoptosis in human MKN45 assessed as accumulation at subG1 phase at 1 uM incubated for 7 days by flow cytometry (reference value: 10.9 +/- 3.2%). The assay is classed as functional.
Assay [15] concerns HT-29. Briefly: Cytotoxic activity against human HT-29 cells assessed as cell viability at 7.9 uM incubated for 3 days by MTT assay. The assay is classed as functional. As to conditions: HT-29, 72 h, read-out: Activity. In short, it runs like this: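 HT-29 cells in exponential growth were seeded at 10 000 viable cells per well in RPMI and left overnight. They were then exposed to compound for 3 days at 37 °C under 5% CO₂. MTT was added for 4 h, followed by overnight solubilisation in 10% SDS/0.01 M HCl and absorbance at 562 nm. Viability is expressed as % of untreated cells (100%), in triplicate.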

The test system of assay [16] is MKN-45. The assay can be described thus: Cytotoxic activity against human MKN45 cells assessed as cell viability at 10 uM incubated for 5 days by MTT assay. Type of assay: functional. The settings on record: MKN-45, 120 h, read-out: Activity. An outline of the steps:
as §1

Assay [17] relates to HT-29. The assay can be described thus: Cytotoxic activity against human HT-29 cells assessed as cell viability at 2.6 uM incubated for 3 days by MTT assay. Type of assay: functional. The settings on record: HT-29, 72 h, read-out: Activity. An outline of the steps:
as §1

In assay [18] the test system is MKN-45. Briefly: Induction of apoptosis in human MKN45 assessed as accumulation at subG1 phase at 15 uM incubated for 7 days by flow cytometry (reference value: 10.9 +/- 3.2%). Type of assay: functional.
For assay [19], the system named is MKN-45. The assay can be described thus: Cytotoxic activity against human MKN45 cells assessed as cell viability at 1 uM incubated for 5 days by MTT assay. The settings on record: MKN-45, 120 h, read-out: Activity. Type of assay: functional. In short, it runs like this:
as §1

For assay [20], the system named is MKN-45. The assay can be described thus: Induction of apoptosis in human MKN45 assessed as accumulation at subG1 phase at 20 uM incubated for 7 days by flow cytometry (reference value: 10.9 +/- 3.2%). Type of assay: functional.
The nature of assay [21]: Inhibition of angiogenesis in chick embryo model assessed as reduction in vessel growth at 26 nM incubated for 24 hrs. Type of assay: functional, Gallus gallus. An outline of the steps:
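White leghorn eggs incubated at 37.5 °C, 62% humidity. At 70 h, albumen removed and shell windowed. From 75 h, 15 agarose pellets (from a 26 mM DMSO stock in 2% agarose; final concentration 26 nM) placed on the area vasculosa.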

Each structure is given as a SMILES string.

Chain of Glycogen synthase kinase-3 beta (P49841 whole entry): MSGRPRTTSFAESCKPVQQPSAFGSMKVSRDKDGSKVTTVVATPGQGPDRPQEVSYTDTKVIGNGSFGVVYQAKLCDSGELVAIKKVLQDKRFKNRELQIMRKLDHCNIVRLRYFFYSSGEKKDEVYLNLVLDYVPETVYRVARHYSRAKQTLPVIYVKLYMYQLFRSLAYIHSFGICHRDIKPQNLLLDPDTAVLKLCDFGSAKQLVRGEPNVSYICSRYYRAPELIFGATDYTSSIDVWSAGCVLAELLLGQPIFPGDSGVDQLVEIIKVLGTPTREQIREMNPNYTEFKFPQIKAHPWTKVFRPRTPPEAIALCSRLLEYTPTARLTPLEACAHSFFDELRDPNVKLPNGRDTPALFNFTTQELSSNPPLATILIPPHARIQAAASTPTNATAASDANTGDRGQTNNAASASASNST
Chain of Vascular endothelial growth factor receptor 2 (P35968 whole entry): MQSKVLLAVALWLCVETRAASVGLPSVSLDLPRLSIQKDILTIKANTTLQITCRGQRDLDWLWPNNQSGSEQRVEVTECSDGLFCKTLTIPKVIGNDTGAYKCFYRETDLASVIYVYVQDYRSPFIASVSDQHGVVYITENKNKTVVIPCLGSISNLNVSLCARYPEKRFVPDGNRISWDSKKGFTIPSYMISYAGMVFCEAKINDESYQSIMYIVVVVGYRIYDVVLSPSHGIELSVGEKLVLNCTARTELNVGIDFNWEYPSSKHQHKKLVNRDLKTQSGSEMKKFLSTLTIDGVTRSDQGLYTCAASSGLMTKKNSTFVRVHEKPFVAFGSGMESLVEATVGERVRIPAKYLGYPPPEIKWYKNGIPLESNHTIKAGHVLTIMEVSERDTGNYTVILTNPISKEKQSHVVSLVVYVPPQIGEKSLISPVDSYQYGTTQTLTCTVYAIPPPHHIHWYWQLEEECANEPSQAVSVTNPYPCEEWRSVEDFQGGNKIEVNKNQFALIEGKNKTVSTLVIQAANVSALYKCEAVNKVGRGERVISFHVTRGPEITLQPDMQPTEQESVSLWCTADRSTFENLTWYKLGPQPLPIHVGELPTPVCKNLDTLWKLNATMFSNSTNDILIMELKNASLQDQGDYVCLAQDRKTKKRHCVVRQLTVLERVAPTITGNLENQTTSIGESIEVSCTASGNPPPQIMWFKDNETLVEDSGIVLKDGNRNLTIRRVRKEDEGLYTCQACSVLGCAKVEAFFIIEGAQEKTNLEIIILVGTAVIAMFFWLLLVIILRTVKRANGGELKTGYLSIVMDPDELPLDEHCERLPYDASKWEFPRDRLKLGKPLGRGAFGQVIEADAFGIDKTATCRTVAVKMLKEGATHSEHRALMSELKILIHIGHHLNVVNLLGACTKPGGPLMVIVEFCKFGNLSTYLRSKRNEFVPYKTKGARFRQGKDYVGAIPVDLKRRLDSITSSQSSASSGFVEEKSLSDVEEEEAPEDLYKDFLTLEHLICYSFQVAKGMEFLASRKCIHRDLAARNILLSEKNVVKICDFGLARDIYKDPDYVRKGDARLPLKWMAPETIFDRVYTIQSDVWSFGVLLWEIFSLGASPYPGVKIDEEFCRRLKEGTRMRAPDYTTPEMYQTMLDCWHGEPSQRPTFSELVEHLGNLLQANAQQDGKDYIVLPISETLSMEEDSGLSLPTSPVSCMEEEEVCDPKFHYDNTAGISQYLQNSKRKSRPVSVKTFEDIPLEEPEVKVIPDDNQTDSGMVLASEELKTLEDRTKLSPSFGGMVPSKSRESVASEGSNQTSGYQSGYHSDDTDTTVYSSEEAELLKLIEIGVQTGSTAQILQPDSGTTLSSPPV

In the case of `COc1cc(C2=C(c3c[nH]c4ccncc34)C(=O)NC2=O)cc(OC)c1OC`, the viability at 20 µM in assay [1] worked out at 89.4%. Further, the viability at 0.5 µM in assay [2] was found to be 99.1%. Moreover, the Activity in assay [3] worked out at 15.7%; in assay [5], 46.3%; in assay [12], 31.3%; in assay [13] it was 21.5%; in [14], 8.8%; in [18], 25.7%. The Activity in [20] is recorded as 31.6%. For the same molecule, the viability at 26 µM in [4] was 56.5%. Also, the half-inhibitory concentration (IC50) in assay [6] is 590 nM; in assay [8] it was at least 3000 nM; in assay [10], 40 nM. Besides, the viability at 5 µM in assay [7] is 99%. The viability at 52 µM in assay [9] was determined as 47.4%. Moreover, in [11], the viability at 50 µM was 82.5%. In addition, in assay [15], the viability at 7.9 µM came to 61.5%. The viability at 10 µM in [16] was 98.6%. Moreover, in [17], the viability at 2.6 µM is 90.8%. The viability at 1 µM in [19] was determined as 100%. Moreover, the “inhibition (INH)” value in assay [21] worked out at 40%.
